The source of these data is paper PMC7172891 (Peptides, 2008).

In series [1] the test system is HSV-1. Description: HSV-1 virus entry assay: plaque inhibition on Vero cells. The series is classed as cell-based. The following applies: for inhibition of HSV-1 infectivity, cell pre-exposure: peptide 250 μM, Vero cells treated with peptide before viral challenge; for activity in dose-dependent inhibition assay of HSV entry: co-treatment, up to 500 μM, Vero cells.
For series [2] the following is noted: PC/Chol (1:1) LUV, probe dilution assay; cited from earlier work.
For series [3], the system named is HIV-1. The following applies: cited from earlier work.
Series [4] concerns parainfluenza-2 virus (PIV-2). In words: Inhibition of PIV-2 infectivity, co-exposure mode. Conditions: peptide 250 and 500 μM. The series is classed as cell-based. Put shortly:
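Co-exposure: cells and virus inoculum incubated together with peptide for 45 min at 37 °C. Non-penetrated virus inactivated with low-pH citrate buffer. Cells then held 48 h at 37 °C in DMEM with CMC, and plaques counted. Run in triplicate. Percent inhibition calculated against no-peptide control, with standard deviations; scrambled peptides run in parallel.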

Series [5] can be described thus: Circular dichroism: helix content and oligomeric state. The series is classed as physicochemical. The following applies: for ratio θ222/θ208 (monomer about 0.8, oligomer above 1.0) / percentage of helix (CD, ellipticity at 222 nm): peptide 20 μM. In a few lines:
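CD spectra at room temperature in 1.0 or 0.1 cm quartz cells. Peptide 20 μM titrated in varying % TFE; 5–200 μM series in buffer, 20% TFE and […]. For lipid samples, peptide in TFE was mixed with lipid in chloroform, dried, lyophilised and rehydrated in water to 0.9 mM final lipid. Scans averaged (three, 260–195 nm), blank-corrected, converted to MRE.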
On the technique in general: Circular dichroism is widely used to follow secondary structure.

The nature of series [6]: Native gel electrophoresis: oligomeric state of peptides. In kind it is physicochemical. Conditions: without SDS and with 4 mM and 5 mM SDS. In a few lines: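 Peptide solution (1 mM in phosphate buffer pH 7.3, before mixing) incubated alone or with 4 or 5 mM SDS for 5 min at 25 °C. Non-denaturing PAGE with 4% stacking and 12% separating gel, run 2.5 h at constant 30 mA. Bands visualised with Coomassie R-250.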

Series [7] is described as follows: Solubility / precipitation observations. In kind it is physicochemical.

In the case of “AAHLIDALYAEFLGGRVLTTPVVHRALFYASAVLRQPFLAGVPSA [gH493–537]”, the “inhibition of HSV-1 infectivity, post-exposure treatment” value in series [1] (peptide 250 μM added after 45 min infection of Vero cells) is reported as “not active”. Moreover, the “inhibition of HSV-1 infectivity, cell pre-exposure” value in series [1] is on record as “not active”. Besides, the “ability to induce fusion of vesicles (lipid mixing), previously reported” value (shortened to “ability to induce fusion of vesicles”) in series [2] is reported as “able to induce fusion”.

As for Enfuvirtide, the “inhibition of HIV-1” value in series [3] is reported as “active at low nanomolar concentration”.

For GLASTLTRWAHYNALIRAF [gH626–644], the “inhibition of HSV-1 infectivity, cell pre-exposure” value in series [1] was “partially inhibit viral entry”. The “effect on parainfluenzavirus-2 (PIV-2) infectivity” value in series [4] was “none of these peptides exerted any significant effect”. The “ratio θ222/θ208 (monomer about 0.8, oligomer above 1.0)” value in series [5] (20% TFE, TFE titration) is “approximately 1.05”; in series [5] (higher percentages of TFE) it was 0.76. In series [5] (20% TFE, peptide 5 μM), the “helicity (CD, ellipticity at 222 nm)” value is on record as “about 19%”. Besides, the “percentage of helix (CD, ellipticity at 222 nm)” value is reported as 27% in series [5] (20% TFE, room temperature) and “approximately 35%” in series [5] (increasing (higher) concentrations of TFE). The “ratio θ222/θ208 over peptide concentration” value in series [5] (20% TFE, peptide 5–200 μM) is given as “around 1”. Further, in series [5] (CD data), the “concentration at which the peptide already oligomerises (CD)” value came out at 50 µM. The “conformation in buffer solution (CD)” value in series [5] (buffer solution, spectra unaltered over 5–200 μM) was “random coil conformation”. The “oligomer order in NATIVE-PAGE” value in series [6] was “forms higher order oligomers compared to gH493–512”. The “precipitation in inhibition experiments” value in series [7] (500 μM) is “probably indicating a precipitation of the peptide at this concentration”. The “precipitation / macroscopic aggregation” value in series [7] (in presence of membranes, concentrations assayed in CD studies (5–200 μM)) was “did not precipitate or otherwise form macroscopic aggregates”. The “ability to induce fusion of vesicles” value in series [2] is “able to induce fusion”.

On to “RLTGLLATSGFAFVNAAHANGAVCLSDLLGFLAHSRALAG [gH381–420]”, for which the “activity in dose-dependent inhibition assay of HSV entry” value in series [1] is given as “non-significant activity”. Also, in series [2], the “ability to induce fusion of vesicles” value is listed as “able to induce fusion”.

Turning to “TWLATRGLLRSPGRYVYFSPSASTWPVGIWTTGELVLGCDAAL [gH220–262]”, in series [1], the “activity in dose-dependent inhibition assay of HSV entry” value is “non-significant activity”. The “ability to induce fusion of vesicles” value in series [2] was “able to induce fusion”.
